# This is a sample that favours compounds with a hit; in the whole collection about 2.6% have one here.
# Rce1 inh: inhibitors of yeast Ras-converting enzyme. yeast membranes, quenched prenylated peptide cleavage fluorescence. 290,000 tested, 0.27% active. calls only. AID 2563;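 active = fall in fluorescence gain of 50% or more versus controls, with final raw signal at or below 3038400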
# VLA-4 inh: inhibition in a human VLA-4 binding assay; 330,000 tested, 0.2% active; P13612; VLA-4 expressing cells, ligand binding flow cytometry; inhibition, % (about 7 µM as worked out from the volumes in the protocol); AID 2557; in the data active = inhibition above about 50%
# Target sequence (P13612 whole entry, looked up): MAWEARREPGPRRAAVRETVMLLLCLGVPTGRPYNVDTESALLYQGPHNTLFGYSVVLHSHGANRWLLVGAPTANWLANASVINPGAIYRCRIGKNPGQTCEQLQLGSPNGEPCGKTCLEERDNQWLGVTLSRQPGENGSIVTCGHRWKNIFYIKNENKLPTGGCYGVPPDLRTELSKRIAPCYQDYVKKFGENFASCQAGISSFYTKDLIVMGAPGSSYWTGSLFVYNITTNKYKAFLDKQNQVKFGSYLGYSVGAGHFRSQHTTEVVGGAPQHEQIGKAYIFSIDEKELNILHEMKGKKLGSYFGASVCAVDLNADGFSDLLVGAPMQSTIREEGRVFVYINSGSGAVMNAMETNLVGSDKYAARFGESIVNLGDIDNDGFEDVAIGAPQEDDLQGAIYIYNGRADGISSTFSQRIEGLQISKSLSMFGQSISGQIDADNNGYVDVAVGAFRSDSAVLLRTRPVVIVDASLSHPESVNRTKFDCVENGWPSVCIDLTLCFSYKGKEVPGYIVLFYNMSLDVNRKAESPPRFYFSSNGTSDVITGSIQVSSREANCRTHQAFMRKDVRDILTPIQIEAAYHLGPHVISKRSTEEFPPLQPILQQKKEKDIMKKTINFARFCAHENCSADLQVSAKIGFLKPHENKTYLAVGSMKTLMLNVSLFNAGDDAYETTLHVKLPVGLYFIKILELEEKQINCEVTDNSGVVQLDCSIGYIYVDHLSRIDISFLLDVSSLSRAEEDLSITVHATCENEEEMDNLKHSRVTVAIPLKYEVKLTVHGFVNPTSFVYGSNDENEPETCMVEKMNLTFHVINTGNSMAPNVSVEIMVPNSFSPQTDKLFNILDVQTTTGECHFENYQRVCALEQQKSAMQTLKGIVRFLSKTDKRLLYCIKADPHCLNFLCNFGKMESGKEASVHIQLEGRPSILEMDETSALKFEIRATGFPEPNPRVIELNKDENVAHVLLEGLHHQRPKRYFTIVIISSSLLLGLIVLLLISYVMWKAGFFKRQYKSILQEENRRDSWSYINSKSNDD
# Platelet DG rel: modulates dense granule release in human platelets; human platelet-rich plasma, SFLLRN dense granule ATP release, luminescence; inhibition, %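 (compounds screened at 7.5 µM in platelet-rich plasma)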; 300,000 tested, 0.22% active;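 active = mean replicate score, as percent of positive control, at or above 50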
# TAAR1 antagonist: antagonists of human TAAR1 | Q96RJ0 | CHO RD-HGA16 TAAR1, Fluo-8 calcium fluorescence, antagonist | inhibition, % at 3 µM | 360,000 tested, 1.5% active;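 active = inhibition above a per-plate cutoff, the mean inhibition of test compounds on that plate plus 3 SD, cut at about 49% in these data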
#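 Material: CHO RD-HGA16 cells bearing hTAAR1; compound dosing: one-point dosing, 3 µM nominal final; schedule: dye loading 75 min at 37 °C, then 30 min room temperature; measured by: calcium fluorescence with Fluo-8; control set: vehicle and agonist controls; replication: n of 1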
# TAAR1 ag: agonists of human TAAR1; Q96RJ0; 360,000 tested, 0.99% active; CHO RD-HGA16 TAAR1, Fluo-8 calcium fluorescence; vehicle wells 0%, saturating PEA agonist 100%; activation, % at 3 µM; AID 624467;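 active = activation above the mean activation of all test compounds in the run plus 3 SD, cut at about 38% in these data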
#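 Test system: RD-HGA16 (CHO) cells co-expressing Gα16 and hTAAR1 / Benchmarks: DMSO vehicle as 0%, PEA at EC100 as 100% / Repeats: no replicates (n 1) / Measure: % activation from peak over basal fluorescence ratio, DMSO-to-PEA scaled / Timing: 17-24 h plating, Fluo-8 75 min 37 °C, 30 min RT / Technique: kinetic Fluo-8 calcium fluorescence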
# Numbers stand for hits; - = inactive; . = no result given; + = active, no number.
SMILES,Rce1 inh,VLA-4 inh,Platelet DG rel,TAAR1 antagonist,TAAR1 ag
COc1ccc2sc(N(CCCN(C)C)C(=O)c3ccc(S(=O)(=O)N4CCCC4)cc3)nc2c1,-,-,-,-,-
Cc1cccc(C)c1OCC(=O)Nn1c(COc2ccccc2)nc2ccccc2c1=O,-,-,-,51,-
O=C(CN(C(=O)c1csnn1)c1cccc(F)c1)NC1CCCC1,-,-,-,-,-
CCC(C(=O)Nc1c(C)cccc1C)n1c(-c2cnc(C)cn2)nc2ccccc21 (centres undefined),.,.,.,-,-
Cc1ccc(-c2nc(Nc3ccc(O)cc3)c3ccccc3n2)cc1,-,-,-,-,-
O=C(NCc1ccc(F)cc1)N1[C@H]2CC[C@@H]1C=C(c1ccc(F)cc1OCc1ccccc1)C2,.,.,.,-,-
CCN(CC)CCNC(=O)c1cn(CCOC)c(=O)c2c1c1ccccc1n2C,-,-,-,-,-
O=C(Nc1cccc(S(=O)(=O)N2CCCC2)c1)c1cc(-c2ccccn2)nc2ccccc12,-,-,-,53.3,-
Cc1ccccc1OCc1occc1C(=O)Nc1cccc(-n2cnnn2)c1,-,-,-,-,-
Cc1ccccc1COC(=O)CCCC1=NS(=O)(=O)c2ccccc2N1,-,-,-,-,50.3
Cc1oc2c(c(=O)c1C)C(=O)CC(c1ccccc1)C2 (centres undefined),-,-,-,-,-
COc1cc(/C=N/Nc2nc3ccccc3[nH]2)ccc1O,-,-,-,-,42.1
CN(C)c1ccc(CC(=O)N2CCCCC2c2cc(C(=O)Nc3cccc4c3CCCC4)no2)cc1 (centres undefined),.,.,.,-,-
O=C(Cc1ccc(NC(=O)C2CCN(C(=O)CCc3ccccc3)CC2)cc1)Nc1ccc(C(=O)N2CCOCC2)cc1,.,.,.,-,-
CCOC(=O)C1(C)CCCCN1C(=O)c1ccc(F)c(C)c1 (centres undefined),.,.,.,-,-
COc1ccc(-c2cn3c(C)c(C(=O)Nc4ccncc4)sc3n2)cc1,-,-,-,-,-
CC1N(O)C(c2ccc(Cl)cc2Cl)N(O)C1(C)C (centres undefined),-,-,68.0,-,-
Cc1cccc(OCCCC(=O)Nc2ccc(N3CCCCC3)cc2)c1,-,-,-,64,73
CCOC(=O)N1CCC(NS(=O)(=O)c2ccc(NC(C)=O)c(Cl)c2)CC1,.,-,-,-,-
Cc1ccc(S(=O)(=O)N(CC(=O)Nc2cccc(N(C)S(C)(=O)=O)c2)c2ccc(Cl)c(Cl)c2)cc1,-,-,-,-,-
COc1ccccc1NS(=O)(=O)c1cccc(NC(=O)Nc2cccc(Cl)c2)c1,-,-,-,79,-
COc1ccc(Cc2nnc(NC(=O)c3ccccc3[N+](=O)[O-])s2)cc1,-,-,-,-,-
COc1cc(/C=C/C(=O)OCC(=O)N2c3ccccc3NC(=O)C2(C)C)cc(OC)c1OC,.,-,.,64,-
COC(=O)CCCn1cc(CN(C)C2CN(Cc3cn(CCCC(=O)OC)nn3)S(=O)(=O)C2)nn1 (centres undefined),.,.,.,-,-
O=C(COc1ccc(Cl)cc1Cl)Nc1ccc(CN2CCOCC2)cc1,-,-,-,-,-
SMILES,Rce1 inh,VLA-4 inh,Platelet DG rel,TAAR1 antagonist,TAAR1 ag
CCOc1cc(CNCCO)cc(Br)c1OCc1ccc(Cl)cc1,-,-,-,-,40.1
COc1cccc(-c2csc(N3CCN(C(=O)Nc4ccc(Cl)cc4)CC3)n2)c1,-,-,-,58,-
COc1ccc(NC(=O)C2CCCN(c3nn4c(=O)cc(C)nc4s3)C2)cc1 (centres undefined),-,-,104,-,-
Nc1ncnc2c1ncn2[C@@H]1O[C@H](CCC(=O)NCc2ccccc2)[C@@H](O)[C@H]1O,.,.,.,-,-
COc1ccc(Cc2nnc(NC(=O)CSc3ccc(C)cc3)s2)cc1OC,-,-,-,86.7,111.6
CCN(c1ccccc1)S(=O)(=O)c1ccc(Cl)c(NC(=O)CNCc2ccccc2OC)c1,.,-,.,55,-
CN(C)S(=O)(=O)N1C(=O)c2ccccc2C1=O,-,-,-,-,-
CCOC(=O)c1sc(N2C(=O)C(O)=C(C(=O)c3ccc(C)o3)C2c2cccc([N+](=O)[O-])c2)nc1C (centres undefined),-,-,50.5,-,-
COc1ccc(CNC(=O)CCc2ccc(S(=O)(=O)N3CCCCCC3)cc2)cc1OC,.,.,.,-,-
Cc1nc(N2CCN(c3ccccc3)CC2)nc2c1C(=O)CCC2,-,-,-,57,-
COC(=O)[C@]12CCCCC=C1N(CCc1ccc(OC)c(OC)c1)C(=O)[C@H](CC(=O)N1CCC(c3ccccc3)CC1)C2,.,.,.,67.0,-
COc1ccc(S(=O)(=O)NC(=O)C2(C)CCN2C(=O)Cc2cc(C)cc(C)c2)cc1OC (centres undefined),.,.,.,-,-
O=C(Nc1ccc(OC(F)(F)F)cc1)Nc1cccnc1,-,-,-,-,-
CN(C)CCNc1ncnc2oc(-c3ccccc3)c(-c3ccccc3)c12,+,-,-,-,-
CCCOc1ccc(C2NC(=O)CCC2[N+](=O)[O-])cc1 (centres undefined),-,-,-,-,-
Cc1ccc(-c2cc(C(=O)Nc3cccc(S(=O)(=O)N(C)C)c3)c3ccccc3n2)o1,-,-,-,58,-
Cn1c(=O)n(C)c2cc(S(=O)(=O)NCc3ccccc3)ccc21,-,-,52,-,-
Cc1nc(Cc2nnc(SCC(=O)Nc3c(C)cccc3C)o2)cs1,-,-,-,-,-
CC(C)CC1C(=O)N(Cc2cn(CCC3OCCO3)nn2)CCS(=O)(=O)N1Cc1ccc(-c2cccc(N(C)C)c2)cc1 (centres undefined),.,.,.,52,-
O=C(CSc1nc(-c2ccccc2)nc2ccc(F)cc12)Nc1ccc(C(=O)O)cc1,-,-,.,-,-
CSCCC(NS(=O)(=O)c1ccc2c(c1)OCCO2)C(=O)NCCc1ccccn1 (centres undefined),-,-,-,-,-
COc1ccc(CNC(=O)N2[C@H]3CC[C@@H]2C=C(c2ccc(F)cc2OCc2ccccc2)C3)cc1OC,.,.,.,49,-
CC(C)(C)c1ccc(/C=N/NC(=O)c2ccccn2)cc1,-,-,-,-,-
Oc1[nH]c2ccccc2c1N=Nc1ccccc1F,-,-,-,-,39
CCc1ccc(N/C(SCc2ccccc2C)=C(/C#N)C(=O)NCc2ccco2)cc1,-,-,-,51,-
SMILES,Rce1 inh,VLA-4 inh,Platelet DG rel,TAAR1 antagonist,TAAR1 ag
CNC(=O)C(=O)NCC1CCCN1S(=O)(=O)c1cccs1 (centres undefined),-,-,-,-,-
COc1ccccc1NS(=O)(=O)c1cccc(NC(=O)NCCCl)c1,-,-,-,-,-
CC(=O)C[C@H](O)CC(=O)[C@H]1OC(=O)CCCCCCCc2ccccc21,.,-,.,-,-
CC(C)n1c(CNC(=O)c2ccccc2F)nnc1SCC(=O)c1ccc(F)cc1,.,.,.,-,39
CCOC(=O)C1=NN(C(=O)c2ccccc2)C(O)(c2ccc(C)cc2)C1 (centres undefined),-,-,-,-,38.3
COc1ccc(-c2nc3ccccn3c2NCc2ccc3c(c2)OCO3)cc1,-,-,-,-,-
CN1c2ccccc2-c2nc3ccccc3n2C1c1ccncc1 (centres undefined),+,-,-,-,-
CN1C(=O)c2ccccc2N(C)C1c1ccccc1Cl (centres undefined),+,-,-,-,-
O=C(Nc1ccccc1)c1cn2ccccc2n1,-,-,-,-,-
COC(=O)c1c(C)[nH]c(C(=O)C(C)OC(=O)C2CC(=O)N(c3ccc(C)cc3)C2)c1C (centres undefined),.,-,.,-,-

# Screening data: PubChem, several laboratories
